Compound activity as filed in PubChem.
The list is not random: actives were taken first. Their share in the collection is about 2.6%.
RAD52 anneal inh: RAD52 DNA annealing inhibitors, primary screen, biochemical, FRET, single point, set 2; actives 0.46% (n = 360,000); inhibition, % at 18.7 µM; AID 651710, 2012; recombinant RAD52 DNA annealing, FRET fluorescence; DNA repair protein RAD52 homolog (Homo sapiens), P43351;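 active means every replicate showing at least 50% inhibition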
AF4-AF9 inh: inhibitors of AF4 peptide binding to AF9, primary screen, biochemical, AlphaScreen, biotin-AF4 peptide, FLAG-AF9, single point | inhibition, % at 10 µM | Protein AF-9 (Homo sapiens), P42568 | AID 651704, 2012 | actives 0.47% (n = 350,000);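 active means every replicate reaching a set inhibition limit, whatever the replicate mean, cut at about 25% in these data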
rRNA inh HTS: reduced GFP signal of wild-type E. coli, primary screen, bacterial rRNA inhibitor project, GFP/RFP fluorescence, OD600, single point; E. coli WT GFP vs humanized-ribosome RFP mutants, 24 h; stronger effect = lower value; DMSO median 0, no signal -100; GFP signal change (wild-type ribosome), % (test concentration not listed); actives 1.6% (n = 350,000);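 active means significant combined selectivity score with lowered wild-type GFP, culture density cut under 30%, mutant RFP and density less affected; inactive means any of these conditions unmet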
E-selectin induc: E-selectin induction in HUVECs, primary screen, imaging, HUVEC, immunofluorescence imaging, single point; P16581; normalized: neutral wells 0, TNF-alpha wells 100; activation, % at 7.58 µM; actives 0.37% (n = 260,000); AID 686992, 2013;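 active means mean E-selectin-positive cell signal at least 10% of the positive control, reached in at least 60% of replicates, without over 20% cell loss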
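Read-out: % PE-positive cells | Test system: HUVEC | Doses: One compound dose added by pin transfer | Buffer or medium: EGM-2 over gelatin coat | Signal: Immunofluorescence imaging | Benchmarks: TNF-alpha, DMSO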
RAD54 branch: inhibitors of human RAD54 branch migration, primary screen, biochemical, fluorescence, single point; AID 602329, 2012; actives 0.14% (n = 360,000); DNA repair and recombination protein RAD54-like (Homo sapiens), Q92698; inhibition, % at 10.4 µM; RAD54 Holliday junction branch migration, FAM/BHQ fluorescence;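 active means mean normalized replicate activity at least 40 and at least half of replicates scoring 40 or more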;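 further: inhibitors cause a drop in the FAM fluorescence signal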
Target sequence (Q92698 whole entry, looked up): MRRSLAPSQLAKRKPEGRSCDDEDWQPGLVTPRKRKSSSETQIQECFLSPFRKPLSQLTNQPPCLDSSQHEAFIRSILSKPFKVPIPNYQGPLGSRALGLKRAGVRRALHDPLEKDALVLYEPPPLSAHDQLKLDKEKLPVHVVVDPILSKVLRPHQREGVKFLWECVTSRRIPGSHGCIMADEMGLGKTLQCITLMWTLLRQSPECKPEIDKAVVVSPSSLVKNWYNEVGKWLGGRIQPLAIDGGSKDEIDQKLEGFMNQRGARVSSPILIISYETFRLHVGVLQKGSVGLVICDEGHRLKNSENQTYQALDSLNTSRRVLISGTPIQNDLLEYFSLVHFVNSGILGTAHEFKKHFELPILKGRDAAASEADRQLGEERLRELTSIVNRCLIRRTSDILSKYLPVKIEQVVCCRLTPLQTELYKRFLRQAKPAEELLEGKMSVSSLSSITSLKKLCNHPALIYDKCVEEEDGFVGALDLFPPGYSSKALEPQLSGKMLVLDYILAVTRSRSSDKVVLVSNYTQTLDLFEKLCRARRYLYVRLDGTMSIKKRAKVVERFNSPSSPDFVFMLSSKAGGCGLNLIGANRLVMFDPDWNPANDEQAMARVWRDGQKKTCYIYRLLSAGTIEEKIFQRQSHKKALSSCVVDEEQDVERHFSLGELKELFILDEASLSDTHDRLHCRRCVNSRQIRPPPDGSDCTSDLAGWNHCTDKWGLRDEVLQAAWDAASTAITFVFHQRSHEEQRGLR
GSIS activator: GLuc luminescence reporter in INS-1E cells, primary screen for activators of glucose-dependent secretion of insulin | INS-1E GLuc reporter insulin secretion, 2-3 h | activation, % at 16.6 µM | actives 0.61% (n = 370,000) | AID 743287, 2014;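 active means lowest replicate activation of at least 40%, so every replicate reaches that level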
Each line names hits and unclear results; the compound was inactive in the other large screens.

Cc1ccc(C(=O)N/C(=C/c2ccco2)C(=O)NCc2ccco2)cc1	GSIS activator 115 (no result: E-selectin induc)
COc1ccc(-c2noc(CSc3nnc(-c4ccccc4)n3C)n2)cc1	rRNA inh HTS -22 (no result: E-selectin induc)
CCOC(=O)Nc1sc2c(c1C(N)=O)CCC(C)C2 (centres undefined)	none (no result: RAD52 anneal inh, AF4-AF9 inh, rRNA inh HTS, E-selectin induc, RAD54 branch)
N/C(Cc1ccc(Cl)cc1Cl)=N\OC(=O)c1ccccc1	rRNA inh HTS -31 (no result: RAD54 branch)
O=C(O)CC1C(=O)NCCN1Cc1cccs1 (centres undefined)	E-selectin induc 85 (no result: RAD54 branch)
CC(=O)NC(=S)Nc1sc2c(c1C(N)=O)CCC(C)C2 (centres undefined)	rRNA inh HTS -27.6 (no result: E-selectin induc, RAD54 branch)
COc1ccc(-c2nc(NC(=O)Cn3c(=O)oc4ccccc43)sc2C)cc1	E-selectin induc 39
O=C(NCC[C@@H]1CC[C@@H](NC(=O)C2CC2)[C@H](CO)O1)c1ccc(F)cc1	none (no result: RAD52 anneal inh)
CN(C)CCCNc1cc(C(C)(C)C)nc2c(-c3ccc(Cl)cc3)cnn12	GSIS activator 411.2 (no result: AF4-AF9 inh)
Cc1ccc(-c2csc(NCCn3c(-c4ccncc4)nc4ccccc43)n2)cc1	rRNA inh HTS -21
CCCNC(=O)Nc1ccc2c(c1)OC[C@H](C)N(C(=O)C1CC1)C[C@H](C)[C@@H](OC)CN(C)C2=O	none
C[C@@H]1CCCCO[C@H](CN(C)C(=O)Cc2ccccc2)[C@@H](C)CN([C@@H](C)CO)C(=O)c2cc(NC(=O)C3CCCCC3)ccc2O1	none (no result: RAD52 anneal inh, AF4-AF9 inh)
CCCN1CCN(C(=O)c2ccc(CS(=O)c3ccc(Br)cc3)o2)CC1 (centres undefined)	none (no result: E-selectin induc)
CCC/C(O)=C1\C(=O)CCCC1=NCCc1c(C)[nH]c2ccc(C)cc12	none
COc1cc(/C=C/C(=O)OCC(=O)NCCc2ccc(F)cc2)ccc1OC(F)F	none (no result: GSIS activator)
Cc1ccnc(NS(=O)(=O)c2ccc(NC(=O)CCc3ccccc3)cc2)n1	GSIS activator 42 (no result: rRNA inh HTS, E-selectin induc)
NS(=O)(=O)c1cccc(NC(=O)c2cccc(-c3ccc(O)cc3)c2)c1	rRNA inh HTS -25.9 (no result: E-selectin induc)
COc1ccc(NC(=O)CCN2C(=O)C3C4C=CC(C4)C3C2=O)cc1 (centres undefined)	none (no result: E-selectin induc)
COc1cc2c(cc1OC)/C(=C/C(=O)c1ccc(OC)c([N+](=O)[O-])c1)NCC2	GSIS activator 51
COc1ccc2c3c(n(C)c2c1)[C@@H](CO)NCC31CCN(Cc2ccccc2F)CC1	none (no result: RAD52 anneal inh, RAD54 branch)
COc1cc(/C=C/C(=O)OCC(=O)N2CCC(C)CC2)ccc1O	none
C[C@@H]1CCCCO[C@@H](CN(C)Cc2ccc(C(F)(F)F)cc2)[C@H](C)CN([C@@H](C)CO)C(=O)c2cc(NS(=O)(=O)c3cn(C)cn3)ccc2O1	none
C[C@H]1CN([C@@H](C)CO)C(=O)c2cc(NS(=O)(=O)c3cn(C)cn3)ccc2O[C@H]1CN(C)Cc1ccncc1	none
O=C(N/N=C/c1ccc[nH]1)c1cc(-c2ccc(Cl)cc2)nc2ccccc12	rRNA inh HTS -38.5 (no result: RAD54 branch)
O=C1C(Sc2ccccc2)=C[C@@]2(O)CC[C@@H](O)[C@]1(Sc1ccccc1)[C@H]2O	rRNA inh HTS -23 (no result: RAD54 branch)
Cc1nc(N/N=C/c2cccc(F)c2)cc(N2CCOCC2)n1	none
COc1ccc(-c2c(C(=O)c3ccccc3)[nH]c(N)c2C(=O)NCc2ccccc2)cc1OC	rRNA inh HTS -36 (no result: E-selectin induc, RAD54 branch)
CN1CCN(CC#CCn2c3ccccc3c3ccccc32)CC1	rRNA inh HTS -34 (no result: E-selectin induc)
O=C(NCc1cc(Cl)cc(Cl)c1)c1ccc2nc([C@@H]3O[C@H](CO)[C@@H](O)[C@H]3O)[nH]c2c1	GSIS activator 55.8
O=C(Nc1nnc(-c2ccc(Cl)cc2)o1)NC1CCCCC1	GSIS activator 59 (no result: RAD52 anneal inh, AF4-AF9 inh, rRNA inh HTS, E-selectin induc)
CCOc1ccc(/C=N/NC(=S)NC2CC3CC2C2C=CCC32)cc1 (centres undefined)	none (no result: E-selectin induc)
C[C@H]1CN([C@@H](C)CO)C(=O)c2cc(-c3ccc(F)cc3)cnc2O[C@@H]1CN(C)C(=O)c1ccc(F)cc1	none
CCc1csc(N2[C@@H](C#N)[C@@H](c3ccc(C4=CCCC4)cc3)[C@@H]2CO)n1	none
CC(=O)N(C)C[C@@H]1Oc2ncc(C#CCC3CCCC3)cc2C(=O)N([C@H](C)CO)C[C@H]1C	none
C=CCN(C(=O)c1csnn1)C(C(=O)NC1CCCCC1)c1ccccc1 (centres undefined)	E-selectin induc 31.5
COc1ccc(S(=O)(=O)Nc2ccc3c(c2)C(=O)N([C@H](C)CO)C[C@H](C)[C@@H](CN(C)Cc2ccc(Cl)c(Cl)c2)O3)cc1	none
CC(C)CC#Cc1ccc2c(c1)O[C@@H](CN(C)C(=O)Cc1cccnc1)[C@H](C)CN([C@@H](C)CO)S2(=O)=O	none
O=C(CCC(=O)N1CCOCC1)Nc1ccc(Cl)c(Cl)c1	E-selectin induc 85.2
CC(O)C(NS(=O)(=O)c1ccc(Cl)cc1)C(=O)OCC(=O)c1ccc2c(c1)NC(=O)CO2 (centres undefined)	none
COc1ccsc1C(=O)Nc1ccc(F)cc1F	none (no result: E-selectin induc, RAD54 branch)
CCOc1ccc(CCNC(=O)COC(=O)CSc2ccccc2C)cc1OCC	GSIS activator 57.2 (no result: E-selectin induc)
O=C(C[C@@H]1CC[C@@H](NC(=O)C2CC2)[C@@H](CO)O1)NCCCN1CCOCC1	none
Cc1ccccc1C(=O)Nc1ccc(C(=O)N/N=C/c2ccc(O)cc2)cc1	none (no result: E-selectin induc)
O=C(NC1CCCCC1)C1COc2ccccc2O1 (centres undefined)	none
C[C@H](CO)N1C[C@H](C)[C@H](CN(C)C)Oc2cc(-c3cccc(C(=O)N(C)C)c3)ccc2S1(=O)=O	none
CC(=O)c1ccc(OCC(=O)N(C2CCCCC2)C2CCS(=O)(=O)C2)cc1 (centres undefined)	GSIS activator 53.9 (no result: RAD54 branch)
CCN(CC)c1ccc2nc3ccccc3[n+](CC)c2c1	RAD54 branch 54 (no result: RAD52 anneal inh, AF4-AF9 inh, rRNA inh HTS, E-selectin induc, GSIS activator)
COc1ccc(C2=NN(C(C#N)c3ccc(OC)cc3)C(c3ccccc3)C2)cc1 (centres undefined)	AF4-AF9 inh 29 (no result: E-selectin induc)
CCCNC(=O)N1CC2(C1)[C@H](c1ccccc1)[C@H](CO)N2Cc1cccc(Cl)c1	none (no result: RAD54 branch)
CN(C(=O)COc1ccccc1)C1CCS(=O)(=O)C1 (centres undefined)	none (no result: E-selectin induc, RAD54 branch)
Cc1nc(SCC(=O)NCCc2ccc(Cl)cc2)nc(C)c1C	rRNA inh HTS -28.5 (no result: E-selectin induc, RAD54 branch)
